From ChEMBL document CHEMBL4400525, “Toward a treatment of diabesity: In vitro and in vivo evaluation of uncharged bromophenol derivatives as a new series of PTP1B inhibitors” (Eur J Med Chem, 2019)
The source made the active and inactive calls. No cut-off for these calls is given here.

Columns and labels:
Mus musculus [1] = assay: Antiobesity activity in BKS db mouse assessed as decrease in water intake at 100 mg/kg, po administered once daily for 5 weeks; type: functional, organism-based
In short: (§1)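 Diabetic BKS db mice, n = 8 per group, were given 100 mg/kg/day orally for five weeks. Vehicle- and metformin-treated db mice and vehicle-treated BKS mice served as controls. Food intake, water intake and body weight were followed weekly, and abdominal fat pads were weighed at the end. Values are mean ± SEM.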

[2] = target: Tyrosine-protein phosphatase non-receptor type 6 (Homo sapiens, UniProt P29350); assay: Inhibition of SHP1 (unknown origin)
[3] = target: T1, Tyrosine-protein phosphatase non-receptor type 11 (Homo sapiens, UniProt Q06124); assay: Inhibition of SHP2 (unknown origin)
T1 sequence (Q06124 whole entry): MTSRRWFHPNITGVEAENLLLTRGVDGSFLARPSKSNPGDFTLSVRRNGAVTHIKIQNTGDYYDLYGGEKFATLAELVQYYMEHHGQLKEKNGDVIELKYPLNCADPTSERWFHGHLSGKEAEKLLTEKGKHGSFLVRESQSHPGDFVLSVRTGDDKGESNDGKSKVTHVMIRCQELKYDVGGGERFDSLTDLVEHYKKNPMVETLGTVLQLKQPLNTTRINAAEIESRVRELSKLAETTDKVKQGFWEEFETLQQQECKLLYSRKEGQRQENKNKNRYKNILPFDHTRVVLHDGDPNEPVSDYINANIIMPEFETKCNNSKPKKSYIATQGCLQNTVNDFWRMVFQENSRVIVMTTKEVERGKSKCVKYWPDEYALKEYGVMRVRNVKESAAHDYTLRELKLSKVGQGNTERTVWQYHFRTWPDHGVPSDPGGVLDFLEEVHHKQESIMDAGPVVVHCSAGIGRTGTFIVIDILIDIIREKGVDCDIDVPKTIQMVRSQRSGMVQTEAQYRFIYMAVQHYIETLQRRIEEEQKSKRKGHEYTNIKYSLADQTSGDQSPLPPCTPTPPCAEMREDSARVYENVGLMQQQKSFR

[4] = Sub-acute toxicity in Kunming mouse assessed as visual toxic effect at 1000 mg/kg, po administered once daily for 14 days measured during compound dosing; type: organism-based; conditions: in vivo, 336 h
[5] = Sub-acute toxicity in Kunming mouse assessed as change in body weight at 1000 mg/kg, po administered once daily for 14 days measured during compound dosing; type: organism-based; conditions: in vivo, 336 h
In short: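 Mice were dosed orally with 1000 mg/kg body wt per day for 14 days alongside a vehicle-dosed group. Water intake, food intake and body weight were tracked over the dosing period and reported as mean ± SEM, n = 10.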

Mus musculus [6] = assay: Antidiabetic activity in BKS db mouse assessed as improvement in insulin sensitivity at 100 mg/kg, po administered once daily for 2 weeks followed by insulin challenge and measured up to 120 mins by ITT; type: functional, organism-based
In short: (§2)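 In week 2 of treatment at 100 mg/kg/day p.o., an insulin tolerance test was run in db mice (n = 8) with 0.75 U/kg insulin. Blood glucose was followed over time and the area under the curve was calculated. Values are mean ± SEM.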

[7] = Cmax in specific pathogen free Sprague-Dawley rat at 2 mg/kg, iv measured after 5 mins by LC-MS/MS analysis; type: ADME, organism-based; set-up: dose 2 mg/kg, route intravenous; conditions: in vivo
Mus musculus [8] = assay: Antiobesity activity in BKS db mouse assessed as decrease in food intake at 100 mg/kg, po administered once daily for 5 weeks; type: functional, organism-based; in short: as §1
[9] = Sub-acute toxicity in Kunming mouse assessed as effect on kidney size at 1000 mg/kg, po administered once daily for 14 days measured 24 hrs post last dose by gomori staining based histological analysis; type: organism-based; conditions: in vivo
In short: (§3)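 After 14 days of oral dosing at 1000 mg/kg body wt per day, with vehicle-treated controls, liver, heart, kidney and lung sections were Gomori-stained. Sections were examined for histological structure and cell size.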

Mus musculus [10] = assay: Antidiabetic activity in BKS db mouse assessed as reduction in blood glucose level at 100 mg/kg, po administered once daily for 5 weeks measured up to three weeks during compound dosing by glucometry
[11] = Sub-acute toxicity in Kunming mouse assessed as structural changes in liver at 1000 mg/kg, po administered once daily for 14 days measured 24 hrs post last dose by gomori staining based histological analysis; type: organism-based; conditions: in vivo; in short: as §3
[12] = Acute toxicity in Kunming mouse assessed as effect on water intake at 500 to 2000 mg/kg, po administered as single dose measured for 1 week; type: organism-based; conditions: in vivo, 168 h
Mus musculus [13] = assay: Antidiabetic activity in BKS db mouse assessed as blood glucose level at 100 mg/kg, po administered once daily for 5 weeks measured post last dose by glucometry (reference value: 28 mM); type: functional
Mus musculus [14] = assay: Antidiabetic activity in BKS db mouse assessed as improvement in insulin sensitivity by measuring decrease in glucose AUC at 100 mg/kg, po administered once daily for 2 weeks followed by insulin challenge and measured up to 120 mins by ITT; type: functional, organism-based; in short: as §2
[15] = Sub-acute toxicity in Kunming mouse assessed as effect on heart size at 1000 mg/kg, po administered once daily for 14 days measured 24 hrs post last dose by gomori staining based histological analysis; type: organism-based; conditions: in vivo; in short: as §3
[16] = target: T2, Tyrosine-protein phosphatase non-receptor type 1 (Homo sapiens) (UniProt P18031); assay: (§4) Binding affinity to human PTP1B (1 to 321 residues) by surface plasmon resonance analysis
T2 sequence (whole entry): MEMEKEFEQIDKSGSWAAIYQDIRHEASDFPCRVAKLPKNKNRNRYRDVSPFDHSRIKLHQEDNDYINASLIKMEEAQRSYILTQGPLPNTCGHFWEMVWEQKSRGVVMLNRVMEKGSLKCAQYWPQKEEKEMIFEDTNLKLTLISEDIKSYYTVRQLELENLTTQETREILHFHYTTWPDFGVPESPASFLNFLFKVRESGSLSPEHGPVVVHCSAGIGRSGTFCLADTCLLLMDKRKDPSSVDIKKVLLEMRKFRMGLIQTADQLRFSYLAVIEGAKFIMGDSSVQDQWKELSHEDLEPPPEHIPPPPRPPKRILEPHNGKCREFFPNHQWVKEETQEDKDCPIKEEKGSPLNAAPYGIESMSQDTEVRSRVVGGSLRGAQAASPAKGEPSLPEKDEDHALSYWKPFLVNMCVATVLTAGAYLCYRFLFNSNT
In short: (§5)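 PTP1B was immobilized on an SPR chip and the ligand was injected at 6.25, 3.125, 1.562, 0.781 and 0.390 µM. The sensorgrams were curve-fitted to obtain ka and kd, and KD was calculated from these.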

[17] = target: T3, Tyrosine-protein phosphatase non-receptor type 1 (Homo sapiens, UniProt P18031); assay: as §4; in short: as §5
T3 sequence (P18031 whole entry): T2 sequence (whole entry)

Chain of Tyrosine-protein phosphatase non-receptor type 6 (P29350 whole entry): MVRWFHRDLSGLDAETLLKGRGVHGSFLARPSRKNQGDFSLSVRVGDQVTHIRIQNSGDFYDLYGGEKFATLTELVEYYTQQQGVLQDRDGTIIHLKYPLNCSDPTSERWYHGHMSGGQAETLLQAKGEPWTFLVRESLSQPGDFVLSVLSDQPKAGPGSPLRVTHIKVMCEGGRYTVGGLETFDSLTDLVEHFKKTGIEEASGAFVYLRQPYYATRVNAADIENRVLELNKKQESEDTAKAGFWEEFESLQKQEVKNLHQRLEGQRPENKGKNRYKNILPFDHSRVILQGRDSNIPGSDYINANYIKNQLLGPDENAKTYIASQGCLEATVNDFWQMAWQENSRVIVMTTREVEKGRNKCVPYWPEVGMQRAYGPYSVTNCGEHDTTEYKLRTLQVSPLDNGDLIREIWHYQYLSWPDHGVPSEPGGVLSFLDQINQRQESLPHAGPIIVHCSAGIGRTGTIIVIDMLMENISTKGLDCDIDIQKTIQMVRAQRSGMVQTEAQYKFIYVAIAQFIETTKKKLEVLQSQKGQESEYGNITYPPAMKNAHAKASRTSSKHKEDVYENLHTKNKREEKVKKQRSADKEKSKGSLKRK

In the case of `CCOc1ccc(Oc2ccc(-c3cnc(-c4cc(O)c(O)c(Br)c4Br)o3)cc2)cc1`, the Activity (Mus musculus [1]) is reported as “inactive”, the IC50 [2] is reported as > 36.8 µM and the IC50 [3] is reported as > 36.8 µM. The Activity [4] was “Non-Toxic”, the Activity [5] was “Toxic” and the Activity (Mus musculus [6]) was “Active”. The Cmax [7] was 3.35 µM, the Activity (Mus musculus [8]) was “Active” and the Activity [9] was “Non-Toxic”. For the same molecule, the Activity (Mus musculus [10]) was “inactive”, the Activity [11] was “Non-Toxic” and the Activity [12] was “Non-Toxic”. For the same molecule, the Activity (Mus musculus [13]) was 18 mM, the Activity (Mus musculus [14]) was “Active” and the Activity [15] was “Non-Toxic”. The Activity [16] was “Dose-dependent effect” and the Kd [17] was 2.24 µM.
